Test system: MDA-MB-435 + TRAIL, ATPlite cytotoxicity, 24 h
Experiment: TRAIL sensitizers in resistant cancer line – cell-based, MDA-MB-435, ATPlite luminescence, 24 h, confirmation (AID 1747)
Settings: stronger effect = higher value; for cytotoxicity: compound alone, no TRAIL
In short: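 Material: TRAIL-resistant human MDA-MB-435 cancer cells / Also added: TRAIL, 30 ng/mL / Times: 24 h cell growth, 4 h compound pretreatment, 24 h TRAIL exposure / Signal: ATPlite ATP luminescence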

[1] = compound plus TRAIL, at 1.25 µM

SMILES | cytotoxicity with TRAIL (at 5 µM) | cytotoxicity (at 5 µM) | cytotoxicity with TRAIL [1] | cytotoxicity with TRAIL (compound plus TRAIL, at 2.5 µM)
CSc1nc(-c2ccccc2)nc(C(Cl)Cl)n1 | 82% | 0% | 44% | 58%
CCSc1nc(-c2ccccc2)nc(C(Cl)Cl)n1 | 73% | 0% | 28% | 45%
CSc1nc(-c2ccc(C)cc2)nc(C(Cl)Cl)n1 | 71% | 0% | 43% | 60%

Source: PubChem BioAssay AID1747 (Sanford-Burnham Center for Chemical Genomics, 2009)
